The values that follow come from the RNAGym collection of RNA variant scans (doi:10.1126/science.aae0568).

To fix the notation:
B1: tRNA (parent)
chain: GUUCCGUUGGCGUAAUGGUAACGCGUCUCCCUCCUAAGGAGAAGACUGCGGGUUCGAGUCCCGUACGGAACG

Fewer inactive variants are shown than the library holds. A value given as a limit tells only on which side of the number the result lay.

The variants in the data set derive from B1. The data set can be described thus: yeast fitness relative to wild type (ratio to wild type); higher = fitter; tRNA-Arg(CCU), competitive growth, 37 C, YPD. The gist of the method:
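For this measurement, the tRNA-Arg(CCU) gene was varied by chemical synthesis at a 3% per-site mutation rate across 69 sites, and each variant was placed at the native genomic locus in Saccharomyces cerevisiae. The pooled strains went through a 24-hour competition in YPD at 37°C in six parallel replicates, with amplicons from start and end populations read by 100-nucleotide paired-end sequencing. Darwinian fitness relative to wild type followed from the change in each genotype's frequency. Genotypes needed ≥ 100 starting reads, and estimates < 0.5 were set to 0.5.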
As for GUUCGGUUGGCGUAAUGGUAACGCGUCUCCCUCCUAAGGAGAAGACUGGGGGUUCGAGUCCCAUACGGAACG, the yeast fitness was 0.57.
The figure for GUUCGGUUGGCGUAAUGGUAACGCGUCUCCCUCCUAAGGAGAAGACUGCGGGUUCGAGUGCCGUACGGAACG is 0.581; for GUUCGGUUGGCGUAAUGGUAACGCGUCUCCCUCCUAAGGAGAAGACUGCGGGUUCGAGUACCGUACGGAACG it is 0.663.
With GUUCGGUUGGCGUAAUGGUAACGCGUCUCCCUCCUAAGGAGAAGACUGCGGGUUGGAGUCCCGUACGGAUCG, the yeast fitness was ≤ 0.5.
The figure for GUUCGGUUCGCGUAAUGGUGCCGCGUCUCCCUCCUAAGGAGAAGACUGCGGGUUCGAGCCCCGUACGGAACG is ≤ 0.5.
As for GUUCGGUUGGCGUAAUGGUAACGCGUCUCCCUCCUAAGGAGAAGACUGCGGGUUGGAGCUCCGUACUGAACG, the yeast fitness is ≤ 0.5.
GUUCGGUUGGCGUAAUGGUAACGCGUCUCCCUCCUAAGGAGAAGACUGCGGGUUCGAGUCCCGUAGGCAACG: the yeast fitness was ≤ 0.5.
GUUCGGUUGGCGUAAUGGUAACGCGUCUCCCUCCUAAGGAGAAGAAUGCGGGUUCGAGUCCCGUACGGAACG: the yeast fitness was 0.917.
Next, GUUCGGUUGGCGUAAUGGUAACGCGUCUCCCUCCUAAGGAGAAGAUUGCGGGUUCGAGUCCCGUACGGAACG: 0.88.
As to GUUCGAUUGGCGUAAUGGUAACGCGUCUUCCUGCUAAAGAGAAGACUGCGGGUUCGAGUCCCGUACUGAACG, the yeast fitness was ≤ 0.5.
As to GUUCGGUUGGCGUAAUGGUAACGCGUCUCCCUCCUAAGGAGAAGACUGCGGGUUUGAGUCCCGUACGCAACG, the yeast fitness was 0.506.
In the case of GUUCGCUUGGCGUAAUGGUAACGCGGCUCCCUCCUAAGGAGAAGACUGCGGGUUCGAGUCUCGUACGGAACG, the yeast fitness turned out to be 0.59.
For the variant GUUCGGUUGGCGUAAUGGUAACGCGUCUCCCUCCUAAGGAGAAGACUGCGGGUUCGAGUCGCGUACGGCACG, the yeast fitness is 0.574.
Regarding GUUCGGUUGGCGUAAUGGUAACGCGUCUCCCUCCUAAGGAGAAGACUGCGGGUUCGAGUUCGGUACGGAACG, the yeast fitness is 0.634.
Consider GUUCGGUUCGCGUAAUGGUAACGCGUCUCCCUCCUAAGGAGAAGACUGCGGGUUCGAGUCCCGUACGGAACG, for which the yeast fitness amounted to 0.696.
As for GUUCGGUUGGCGUAAUGGUAACGCGUCUCCCUCCUAAGGAGAAGACUGCGGGUUUGAGUCCCGUCCGGAUCG, the yeast fitness is ≤ 0.5.
Next, GUUCGGUUCGCGUAAUGGUUGCGGGUGUCCCUCCUAAGGAGAGGACUGCGGGUUCGAGUCCCGUACGGAACG: ≤ 0.5; GUUCGGUUGGCGUAAUGGUAACGCGUCUCCCUCCUAAGGAGAAGAGUGCGGGUUCGAGUCCCGUACGGUACG: 0.712; GUUCGGUUGGCGUAAUGGUAACGCGUCUCCCUCCUAAGGAGAAGACUGCGGGUUCGAGUCUCGUACGGAGCG: 0.707.
As for GUUCGGUUGGCGUAAUGGUAACGCGUCUCCCUCCUAAGGAGAAGACUGCGGGUUUGAGUCCCGUACAGAACG, the yeast fitness turned out to be 0.598.
Consider GUUCGCUUGGCGUAAUGGUAACGUGUCUCCCUCCUAAGGAGAAGAAUGCGGGUUCGAGUCCCGUACGGAACG, for which the yeast fitness is 0.559.
For GUUCGGUUGGCGUAAUGGUAACGCGUCUCCCUCUUAAGGAGAACACGGCGGGUUCGAGUCCCGUACGGAACG, the yeast fitness was ≤ 0.5.
Take GUUCGGUUGGCGUAAUGGUAACGCGUCUCCCUCCUAAGGAGAAGAUUGCGGGUUCGAGUCCCGUACGCAACG: the yeast fitness turned out to be 0.596.
As to GUUCGGUUAGCGUAAUGGUAACGCGUCUCCGUCCUAAGGAGAAGACUGCGGGUUCGAGUCCCGUACGGAACG, the yeast fitness turned out to be 0.767.
Regarding GUUCGGUUGGCGUAAUGGUAACGCGUCUCCCUCCUAAGGAGAAGACUGCGGGUUCGAGUCCUGUAGGGAACG, the yeast fitness amounted to 0.641.
The figure for GUUCGGUUGGCGUAAUGGUAACGCGUCUCCCUCCUAAGGAGAAGACUGUGGGUUCGAGUCCCCUACGGAACG is ≤ 0.5; for GUUCGGUUGGCGUAAUGGUAACGCGUCUCCCUCCUAAGGAGAAGACUGCGGGUUCGAGUCCUGUACGGCACG it is 0.708; for GUUCGCUUGGCGUAAUGGUAACGCGUCUCGCUUCUAAGGAGAAGUCUGCGGGUUCGAGUCCCGUACGGAACG it is ≤ 0.5.
For the variant GUUCGGUUGGCGUAAUGGUAACGCGUCUCCCUCCUAAGGAGAAGAGUGUGGGUUCGAGUCCCGUACGGAACG, the yeast fitness turned out to be 0.646.
As for GUUCGGUUCGCGUCAUGGUAACGCGUCUCCCUCCUAAGGAGAAGACUGCGGGUUCGAGUCCCGUACGGAACG, the yeast fitness was ≤ 0.5.
Turning to GUUCGGUUGGCGUAAUGGUAACGCGUCUCCCUCCUAAGGAGAAGAUUGUGGGUUCGAGUCCCGUACGGAACG, the yeast fitness is 0.944.
On to GUUCGGUUGGCGUAAUGGUAACGCGUCUCCCUCCUAAGGAGAAGACUGUGGGUUCGAGGCCCGUACGGAACG, for which the yeast fitness is 0.579.
Consider GUUCGGUUGGCGUAAUGGUAACGCGUCUCCCUCCUAAGGAGAAGAGUGCGGGUUCGAGUCCCGUCCGGAACG, for which the yeast fitness was found to be 0.668.
For GUUCGCUUGGCGUAAUGGUAACGCGUCUCCCUCCUAAGGAGAAGACUGCGGGUUCGAGUCCCGUACAGAACG, the yeast fitness was ≤ 0.5.
On to GUUCGGUUGGCGUAAUGGUAACGCGUCUCCCUCCUAAGGAGAAGACUGCGGGUUCGAGUCCCGUAUGGAACG, for which the yeast fitness worked out at 0.74.
As to GUUCGGUUGGCGUAAUGGUAACGCGUCUCCCUCGUAAGGAGAAGACUGCGGGUUCGAGUCCCGUAUGGAACG, the yeast fitness is ≤ 0.5.
As to GUUCGAUUGGCGUAAUGGUAACGCAUCUCCCUCCUAAGGAGAAGACUGCGGGUUCGAGUCCCGUACGGAACG, the yeast fitness was 0.675.
For GUUCGGUUGGCGUAAUGGUAACGCGUCUCCCUCGUAAGGAGAAGACAGCGGGUUCGAGUCCAAUACGGAACG, the yeast fitness is ≤ 0.5.
Turning to GUUCGGUUGGCGUAAUGGUAACGCGUCUCCCUCUUAAGGAGAAGACUGCGGGUUGGAGUCCCGUACGGAGCG, the yeast fitness was ≤ 0.5.
The figure for GUUCGGUUGGCGUAAUGGUAACGCGUCUCCCUCCUAAGGAGAAGACUGCGGGUUCGAGUCCGGUACGGAACG is 0.791; for GUUCGGUUAGCGUAAUGGUAACGCGUCUCCCUCCUAAGGAGAGGACUCCGGGUUCGAGUCCCGUACGGCACG it is ≤ 0.5.
As to GUUCGGUUGGCGUAAUGGUAACGCGUCUCCCUCCUAAGGAGAAGACUGUGGGUUCGAGUCGCGUACGGAACG, the yeast fitness was found to be 0.534.
As to GUUCGCUUGGCGUAAUGGUAACGCGUCUCCCUACUAAGGUGAAGACUGCGGGUUCGAGUCCCGUACGGACCG, the yeast fitness was ≤ 0.5.
As to GUUCGGUUGGCGUAAUGGUAACGCGUCUCCCUCUUAAGGAGAAGAAUGCGGGUUCGAGUCCUGUACGGAACG, the yeast fitness is ≤ 0.5.
The figure for GUUCGGUUGGCGUAAUGGUAACGCGUCUCCCUCGUAACGAGAAGACUGCGGGUUCGAGUCCCGUACGCAACG is ≤ 0.5.
The figure for GUUCGCUUGGCGUAAUGGUAACGCGUCUCCCUCCUAAGGAGAAGACUGCGGGUCCCAAUCCCGUACGGAACG is ≤ 0.5; for GUUCGGUUGGCGUAAUGGUAACGCGUCUCCCUCCUAAGGAGAAGACUGGAGGUUCGCGUCCCGUACGGAACG it is ≤ 0.5; for GUUCGCUUGGCGUAAUGGUAACGCGUCUCCCUCCUAGGGAGAAGACUGCGCGUUCGGGUCCCGUACGGAACG it is ≤ 0.5.
The figure for GUUCGGUUGGCGUAAUGGUAACGCGUCUCCCUCCUAAGGAGAAGACUGUGGGUUCGAGUCCCGUACGGAACG is 0.815; for GUUCGGUUGGCGUAAUGGUAACGCGUCUCCCUCCUAAGGAGAAGACUGUGGGUUCGACUCCCGUACGGAACG it is 0.622.
For GUUCGGUUGGCGUAAUGGUAACGCGUCUCCCUCUUAAGGAGAAGACUGCGGGUUCGAGUCCCGUACGGAUCG, the yeast fitness was ≤ 0.5.
In the case of GUUCGGUUGGCGUAAUGGUAACGCGUCUCCCUCCUAAGGAGAAGACUGCGGGUUUGAGUCACGUACGGAACG, the yeast fitness amounted to 0.605.
As to GUUCGGUUGGCGUAAUGGUAACGCGUCUCCCUCUUAAGGAGAAGACUGCGGGUUCGAGUCCCGUACGGAACG, the yeast fitness came to 0.599.
Turning to GUUCGAUUGGCGUAAUGGUAACACGUCUCCCUCCUAAGGAGAAGACUGCGGGUUCGAGUCCCGUACGGAACG, the yeast fitness is ≤ 0.5.
GUUCGGUUGGCGUAAUGGUAACGCGUCUCCCUCCUAAGGAGAAGAUUGCGAGUGCGAGUCCCGUACGGAACG: the yeast fitness turned out to be 0.571.
Regarding GUUCGGUUGGCGUAAUGGUAACGCGUCUCCCUCCUAAGGAGAAGAUUGCGGGUUCGAGUCCCGUAAGGAACG, the yeast fitness stood at 0.524.
The figure for GUUCGGUUGGCGUAAUGGUAACGCGUCUCCCUCCUAAGGAGAAGACUGCGGGUUCGAGUCGCGUUCGGAACG is ≤ 0.5; for GUUCGGUUAGCGUAAUGGUAACGCGUCUCCCUCCUAAGGAGAAGACUGCGGGUUCGAGUCCCGUCCGGAACG it is 0.596; for GUUCGGUUGGCGUAAUGGUAACGCGUCUCCCUCCUAAGGAGAAGACUGCGGGUUUGAGUCACGUUCGGAACG it is 0.669.
As for GUUCGGUUGGCGUAAUGGUAACGCGUCUCCCUCCUAAGGAGAAGACUGCGGGUUCGAGUCUCGUUCGGAACG, the yeast fitness was determined as 0.557.
Take GUUCGGUUGGCGUAAUGGUAACGCGUCUCCCUCCUAAGGAGAAGACUGCGGGUUCGAGUGCCGUACGGACCG: the yeast fitness stood at 0.509.
On to GUUCGCUUGGCGUAAUGGUAACGCGUCUCCCUCCUAAGGAGAAGACUGCGGGUUCGAGUCCCGCACGGAACG, for which the yeast fitness amounted to 0.586.
For the variant GUUCGGUUGGCGUAAUGGUAACGCGUCUCCCUCCUAAGGAGAAGACUGCGGGUUCGAGUCACGUACGGAACG, the yeast fitness was determined as 0.651.
With GUUCGGUUGGCGUAAUGGUAACGCGUCUCCCUCCUAAGGAGAAGACUGCGGGUUCGAGUCGCGUACGGAACG, the yeast fitness stood at 0.63.
Turning to GUUCGGUUGGCGUAAUGGUAACGCGUCUCCCUCCUAAGGAGAAGACUGCGGGUUCGAGUCUCGUACGGAACG, the yeast fitness came out at 0.736.
Next, GUUCGAUUGGCGUAAUGGUAACGCGUCUCCCUCCUAAGGAGAAGACUGCGGGGUCGCGUCCCGUACGGAACG: ≤ 0.5; GUUCGGUUGGCGUAAUGGUAACGCGUCUCCCUCCUAAGGAGAAGACUGCGGGUUCGAGUCACGUACAGAACG: 0.529.
Next, GUUCGCUUGGCGUAAUGGUAACGCGUCUCCCUCCUAAGGAGAAGAAUGCGGGUUCGAGUCCCGUACGGAACG: ≤ 0.5; GUUCGGUUCGCGUAAUGGUAGCGCGUCUCCCUCCUAAGGAGAAGACUGCGGGUUCGAGUCCCGUACGGAACG: 0.531.
Take GUUCGGUUGGCGUAAUGGUAACGCGUCUCCCUCUCAAGGAGAAGACUGCGGGUUCGAGUCCCGUACGGAACG: the yeast fitness amounted to 0.545.
The figure for GUUCGGUUGGCGUAAUGGUAACGCGUCUCCCUCCUAAGGAGAAGACUGCGGGUUCGAGUACCGUACGGCACG is 0.532; for GUUCGGUUAGCGUAAUGGUAACGCGUGUCCCUCCUAAGGAGAAGACUGCGGGUUCGAGUCUCGUACGGAACG it is ≤ 0.5.
Regarding GUUCGAUUGGCGUAAUGGUAACGCGUCUCCCUCCUAAGGAGAAGACUACGGGUUCGAGUCCCGUACGGAACG, the yeast fitness was ≤ 0.5.
In the case of GUUCGGUUAGUGUAAUGGUAUUGCGUCUCCCUCCUAAGGAGAAGACUGCGGGUUCGCGUGCCGUACGGAACG, the yeast fitness amounted to 0.535.
The figure for GUUCGGUUAGCGUAAUGGUGACGCGUCUCCCUCCUAAGGAGAAGACUGCGGGUUCGAGUCCCGUACGGAACG is 0.553.
